{"data": "Measured values pooled from the literature", "target": "Proto-oncogene tyrosine-protein kinase ROS (ROS1, Homo sapiens, UniProt P08922)", "note": "Protocols differ between the studies behind these lines."}
{"Compound": "O=c1[nH]c2ccccc2n1C1CCN(Cc2ccc(-c3[nH]c4cc5ncnc5cc4nc3-c3ccccc3)cc2)CC1", "assay": "cell-free assay", "conditions": "0.5 µM", "endpoint": "remaining signal", "value": "101%"}
{"Compound": "Cn1cc(-c2cc(F)cc(N3CCn4c(cc5c4CCCC5)C3=O)c2CO)cc(Nc2ccc(N3CCN(C4COC4)CC3)cn2)c1=O", "assay": "enzyme activity, inhibitor", "conditions": "0.1 µM", "endpoint": "inhibition", "value": "10%"}
{"Compound": "C#Cc1n[nH]c2c(-c3cn([C@@H](C)c4ccccn4)c(=O)[nH]c3=O)cc(F)cc12", "assay": "enzyme activity, inhibitor", "conditions": "0.1 µM", "endpoint": "inhibition", "value": "5.1%"}
{"Compound": "COc1ncccc1-c1cnn2ccc(N3CCN(C(=O)OC(C)C)CC3)nc12", "assay": "binding, competition with immobilised ligand", "conditions": "1 µM", "endpoint": "remaining binding", "value": "100%"}
{"Compound": "N#CC1(c2ccccn2)CCN(Cc2cc(C(=O)O)c(=O)n3ccccc23)CC1", "assay": "cell-free assay, competition with immobilised ligand", "conditions": "1 µM", "endpoint": "remaining binding", "value": "90%"}
{"Compound": "Cc1nn(C)cc1-c1nc2c(N3CCN(Cc4ccc(Cl)cc4)CC3)c(Cl)cnc2[nH]1", "assay": "binding, competition with immobilised ligand", "conditions": "1 µM", "endpoint": "remaining binding", "value": "100%"}
{"Compound": "Cn1cncc1[C@](O)(COc1ccc(C#N)cc1-c1ccc(OC(F)(F)F)cc1)c1ccc(C#N)cc1", "assay": "cell-free assay, competition with immobilised ligand", "conditions": "1 µM", "endpoint": "remaining binding", "value": "89%"}
{"Compound": "Nc1ncc(-c2nc(N3CCOCC3)nc(N3CCOCC3)n2)c(C(F)F)n1", "assay": "binding, competition with immobilised ligand", "conditions": "10 µM", "endpoint": "remaining binding", "value": "54%"}
